Results: ChEMBL document CHEMBL1629608, “Variations in amino acid composition of antisense peptide-phosphorodiamidate morpholino oligomer affect potency against Escherichia coli in vitro and in vivo” (Antimicrob Agents Chemother, 2009)
Values after ≈ are worked out from the molar mass of the structure shown. Active and inactive are the calls of the source. The calls are words filed in the database; no cut-off is given here.

Assays:
Escherichia coli [1] = assay: Antibacterial activity against Escherichia coli K-12 W3110 infected in mouse assessed as increase of mouse survival at 30 ug, ip administered 15 mins and 12 hrs postinfection; format: functional, organism-based; settings: K-12 substr. W3110
How it was run: (§1)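 Mice in groups of 3–7 were infected intraperitoneally with E. coli W3110 from an LB culture. They were treated ip at 15 min and 12 h postinfection with 10, 30, 100 or 300 μg per dose; 300 μg is noted as ~15 mg/kg. Controls were water or scrambled-sequence PPMO. Survival was followed to 48 h and analysed by the Kaplan-Meier method.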

Escherichia coli [2] = assay: Antibacterial activity against Escherichia coli K-12 W3110 infected in mouse assessed as reduction of bacterial level in blood at 30 ug, ip administered 15 mins and 12 hrs postinfection measured after 2 hrs post dose relative to control; format: functional
How it was run: (§2)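 Mice in groups of 3–7 were infected intraperitoneally with E. coli W3110 from an LB culture. They were dosed ip with 10–300 μg per dose at 15 min and 12 h postinfection. Controls were water or scrambled-sequence PPMO. Blood was taken at 2, 6, 12, 24 and 48 h, diluted and plated on LB for CFU/ml. Log CFU was compared by one-way ANOVA with Tukey-Kramer; mean ± SD.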

Escherichia coli [3] = assay: Antibacterial activity against Escherichia coli K-12 W3110 infected in mouse assessed as reduction of bacterial level in blood at 100 to 300 ug, ip administered 15 mins and 12 hrs postinfection relative to control; format: functional, K-12 substr. W3110
How it was run: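 E. coli K-12 W3110 was grown in LB broth for the inoculum and injected intraperitoneally into groups of 3–7 mice. Conjugates were given ip at 15 min and 12 h postinfection (10–300 μg per dose), with water or scrambled-sequence conjugate as controls. Blood drawn at 2, 6, 12, 24 and 48 h was diluted and plated on LB for CFU counts. Survival was followed by Kaplan-Meier, and log CFU was compared by ANOVA with Tukey-Kramer.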

Escherichia coli [4] = assay: Antibacterial activity against Escherichia coli K-12 W3110 infected in mouse assessed as increase of mouse survival at 10 ug, ip administered 15 mins and 12 hrs postinfection; format: functional, organism-based; settings: K-12 substr. W3110, filed as antagonist; how it was run: as §1
Escherichia coli [5] = assay: Antibacterial activity against Escherichia coli K-12 W3110 by microdilution method; format: functional; settings: K-12 substr. W3110
Escherichia coli [6] = assay: Antibacterial activity against Escherichia coli K-12 W3110 infected in mouse assessed as reduction of bacterial level in blood at 300 ug, ip administered 15 mins and 12 hrs postinfection measured after 12 hrs post dose relative to control; format: functional, K-12 substr. W3110; how it was run: as §2
Escherichia coli [7] = assay: Antibacterial activity against Escherichia coli K-12 W3110 infected in mouse assessed as reduction of bacterial level in blood at 100 ug, ip administered 15 mins and 12 hrs postinfection measured after 12 hrs post dose relative to control; format: functional, K-12 substr. W3110; how it was run: as §2
Escherichia coli [8] = assay: Antibacterial activity against Escherichia coli K-12 W3110 infected in mouse assessed as increase of mouse survival at 30 to 300 ug, ip administered 15 mins and 12 hrs postinfection; format: functional, organism-based; settings: K-12 substr. W3110; how it was run: as §1
Escherichia coli [9] = assay: Ratio of compound MIC to ampicillin MIC for Escherichia coli K-12 W3110; format: functional, K-12 substr. W3110

## CC1(C)S[C@@H]2[C@H](NC(=O)[C@H](N)c3ccccc3)C(=O)N2[C@H]1C(=O)O [AMPICILLIN]
Escherichia coli [1]
  Activity: inactive
Escherichia coli [2]; K-12 substr. W3110
  Activity: inactive
Escherichia coli [3]
  log10cfu: 3

## Cc1cn([C@H]2CN(P(=O)(OC[C@@H]3CN(P(=O)(OC[C@@H]4CN(P(=O)(OC[C@@H]5CN(P(=O)(OC[C@@H]6CN(P(=O)(OC[C@@H]7CN(P(=O)(OC[C@@H]8CN(P(=O)(OC[C@@H]9CN(P(=O)(OC[C@@H]%10CNC[C@H](n%11cnc%12c(=O)[nH]c(N)nc%12%11)O%10)N(C)C)C[C@H](n%10cc(C)c(=O)[nH]c%10=O)O9)N(C)C)C[C@H](n9cnc%10c(=O)[nH]c(N)nc%109)O8)N(C)C)C[C@H](n8cnc9c(N)ncnc98)O7)N(C)C)C[C@H](n7cc(C)c(=O)[nH]c7=O)O6)N(C)C)C[C@H](n6cnc7c(N)ncnc76)O5)N(C)C)C[C@H](n5cnc6c(=O)[nH]c(N)nc65)O4)N(C)C)C[C@H](n4ccc(N)nc4=O)O3)N(C)C)C[C@@H](COP(=O)(N(C)C)N3C[C@@H](COP(=O)(N(C)C)N4C[C@@H](COP(=O)(N(C)C)N5CCN(C(=O)CCNC(=O)CCCCCNC(=O)[C@H](CCCNC(=N)N)NC(=O)CCCCNC(=O)[C@H](CCCNC(=N)N)NC(=O)[C@H](CCCNC(=N)N)NC(=O)CCCCNC(=O)[C@H](CCCNC(=N)N)NC(=O)[C@H](CCCNC(=N)N)NC(=O)CCCCNC(=O)[C@H](CCCNC(=N)N)NC(=O)[C@H](CCCNC(=N)N)NC(=O)CCCCNC(=O)[C@@H](N)CCCNC(=N)N)CC5)O[C@@H](n5ccc(N)nc5=O)C4)O[C@@H](n4cc(C)c(=O)[nH]c4=O)C3)O2)c(=O)[nH]c1=O (stereo not given in full)
Escherichia coli [4]
  Activity: Antagonist
Escherichia coli [5]
  MIC: 1.25 µM (≈ 7.02 µg/mL)
Escherichia coli [6]
  log10cfu: 2.5
Escherichia coli [2]
  Activity: 98%
Escherichia coli [7]
  log10cfu: 2.5
Escherichia coli [8]
  Activity: Active

## Cc1cn([C@H]2CN(P(=O)(OC[C@@H]3CN(P(=O)(OC[C@@H]4CN(P(=O)(OC[C@@H]5CN(P(=O)(OC[C@@H]6CN(P(=O)(OC[C@@H]7CN(P(=O)(OC[C@@H]8CN(P(=O)(OC[C@@H]9CN(P(=O)(OC[C@@H]%10CNC[C@H](n%11cnc%12c(=O)[nH]c(N)nc%12%11)O%10)N(C)C)C[C@H](n%10cc(C)c(=O)[nH]c%10=O)O9)N(C)C)C[C@H](n9cnc%10c(=O)[nH]c(N)nc%109)O8)N(C)C)C[C@H](n8cnc9c(N)ncnc98)O7)N(C)C)C[C@H](n7cc(C)c(=O)[nH]c7=O)O6)N(C)C)C[C@H](n6cnc7c(N)ncnc76)O5)N(C)C)C[C@H](n5cnc6c(=O)[nH]c(N)nc65)O4)N(C)C)C[C@H](n4ccc(N)nc4=O)O3)N(C)C)C[C@@H](COP(=O)(N(C)C)N3C[C@@H](COP(=O)(N(C)C)N4C[C@@H](COP(=O)(N(C)C)N5CCN(C(=O)CCNC(=O)CCCCCNC(=O)[C@H](Cc6ccccc6)NC(=O)[C@H](Cc6ccccc6)NC(=O)[C@H](CCCNC(=N)N)NC(=O)[C@H](Cc6ccccc6)NC(=O)[C@H](Cc6ccccc6)NC(=O)[C@H](CCCNC(=N)N)NC(=O)[C@H](Cc6ccccc6)NC(=O)[C@H](Cc6ccccc6)NC(=O)[C@@H](N)CCCNC(=N)N)CC5)O[C@@H](n5ccc(N)nc5=O)C4)O[C@@H](n4cc(C)c(=O)[nH]c4=O)C3)O2)c(=O)[nH]c1=O (stereo not given in full)
Escherichia coli [5]
  MIC: 2.5 µM (≈ 13.3 µg/mL)
Escherichia coli [9]
  Ratio: 2.5

## Cc1cn([C@H]2CN(P(=O)(OC[C@@H]3CN(P(=O)(OC[C@@H]4CN(P(=O)(OC[C@@H]5CN(P(=O)(OC[C@@H]6CN(P(=O)(OC[C@@H]7CN(P(=O)(OC[C@@H]8CN(P(=O)(OC[C@@H]9CN(P(=O)(OC[C@@H]%10CNC[C@H](n%11cnc%12c(=O)[nH]c(N)nc%12%11)O%10)N(C)C)C[C@H](n%10cc(C)c(=O)[nH]c%10=O)O9)N(C)C)C[C@H](n9cnc%10c(=O)[nH]c(N)nc%109)O8)N(C)C)C[C@H](n8cnc9c(N)ncnc98)O7)N(C)C)C[C@H](n7cc(C)c(=O)[nH]c7=O)O6)N(C)C)C[C@H](n6cnc7c(N)ncnc76)O5)N(C)C)C[C@H](n5cnc6c(=O)[nH]c(N)nc65)O4)N(C)C)C[C@H](n4ccc(N)nc4=O)O3)N(C)C)C[C@@H](COP(=O)(N(C)C)N3C[C@@H](COP(=O)(N(C)C)N4C[C@@H](COP(=O)(N(C)C)N5CCN(C(=O)CCNC(=O)CCCCCNC(=O)[C@H](CCCNC(=N)N)NC(=O)CCNC(=O)[C@H](CCCNC(=N)N)NC(=O)[C@H](CCCNC(=N)N)NC(=O)CCCCCNC(=O)[C@H](CCCNC(=N)N)NC(=O)NC(=O)[C@H](CCCNC(=N)N)NC(=O)CCNC(=O)[C@H](CCCNC(=N)N)NC(=O)[C@H](CCCNC(=N)N)NC(=O)CCCCCNC(=O)[C@@H](N)CCCNC(=N)N)CC5)O[C@@H](n5ccc(N)nc5=O)C4)O[C@@H](n4cc(C)c(=O)[nH]c4=O)C3)O2)c(=O)[nH]c1=O (stereo not given in full)
Escherichia coli [5]
  MIC: 2.5 µM (≈ 14.1 µg/mL)

## Cc1cn([C@H]2CN(P(=O)(OC[C@@H]3CN(P(=O)(OC[C@@H]4CN(P(=O)(OC[C@@H]5CN(P(=O)(OC[C@@H]6CN(P(=O)(OC[C@@H]7CN(P(=O)(OC[C@@H]8CN(P(=O)(OC[C@@H]9CN(P(=O)(OC[C@@H]%10CNC[C@H](n%11cnc%12c(=O)[nH]c(N)nc%12%11)O%10)N(C)C)C[C@H](n%10cc(C)c(=O)[nH]c%10=O)O9)N(C)C)C[C@H](n9cnc%10c(=O)[nH]c(N)nc%109)O8)N(C)C)C[C@H](n8cnc9c(N)ncnc98)O7)N(C)C)C[C@H](n7cc(C)c(=O)[nH]c7=O)O6)N(C)C)C[C@H](n6cnc7c(N)ncnc76)O5)N(C)C)C[C@H](n5cnc6c(=O)[nH]c(N)nc65)O4)N(C)C)C[C@H](n4ccc(N)nc4=O)O3)N(C)C)C[C@@H](COP(=O)(N(C)C)N3C[C@@H](COP(=O)(N(C)C)N4C[C@@H](COP(=O)(N(C)C)N5CCN(C(=O)CCNC(=O)CCCCCNC(=O)[C@H](CCCCN)NC(=O)[C@H](Cc6ccccc6)NC(=O)[C@H](Cc6ccccc6)NC(=O)[C@H](CCCCN)NC(=O)[C@H](Cc6ccccc6)NC(=O)[C@H](Cc6ccccc6)NC(=O)[C@H](CCCCN)NC(=O)[C@H](Cc6ccccc6)NC(=O)[C@H](Cc6ccccc6)NC(=O)[C@@H](N)CCCCN)CC5)O[C@@H](n5ccc(N)nc5=O)C4)O[C@@H](n4cc(C)c(=O)[nH]c4=O)C3)O2)c(=O)[nH]c1=O (stereo not given in full)
Escherichia coli [5]
  MIC: 10 µM (≈ 53.6 µg/mL)

## Cc1cn([C@H]2CN(P(=O)(OC[C@@H]3CN(P(=O)(OC[C@@H]4CN(P(=O)(OC[C@@H]5CN(P(=O)(OC[C@@H]6CN(P(=O)(OC[C@@H]7CN(P(=O)(OC[C@@H]8CN(P(=O)(OC[C@@H]9CN(P(=O)(OC[C@@H]%10CNC[C@H](n%11cnc%12c(=O)[nH]c(N)nc%12%11)O%10)N(C)C)C[C@H](n%10cc(C)c(=O)[nH]c%10=O)O9)N(C)C)C[C@H](n9cnc%10c(=O)[nH]c(N)nc%109)O8)N(C)C)C[C@H](n8cnc9c(N)ncnc98)O7)N(C)C)C[C@H](n7cc(C)c(=O)[nH]c7=O)O6)N(C)C)C[C@H](n6cnc7c(N)ncnc76)O5)N(C)C)C[C@H](n5cnc6c(=O)[nH]c(N)nc65)O4)N(C)C)C[C@H](n4ccc(N)nc4=O)O3)N(C)C)C[C@@H](COP(=O)(N(C)C)N3C[C@@H](COP(=O)(N(C)C)N4C[C@@H](COP(=O)(N(C)C)N5CCN(C(=O)CCNC(=O)CCCCCNC(=O)[C@@H](N)CCCNC(=O)[C@H](Cc6ccccc6)NC(=O)[C@H](Cc6ccccc6)NC(=O)[C@@H](N)CCCNC(=O)[C@H](Cc6ccccc6)NC(=O)[C@H](Cc6ccccc6)NC(=O)[C@@H](N)CCCNC(=O)[C@H](Cc6ccccc6)NC(=O)[C@H](Cc6ccccc6)NC(=O)[C@@H](N)CCCN)CC5)O[C@@H](n5ccc(N)nc5=O)C4)O[C@@H](n4cc(C)c(=O)[nH]c4=O)C3)O2)c(=O)[nH]c1=O (stereo not given in full)
Escherichia coli [5]
  MIC: > 80 µM

## Cc1cn([C@H]2CN(P(=O)(OC[C@@H]3CN(P(=O)(OC[C@@H]4CN(P(=O)(OC[C@@H]5CN(P(=O)(OC[C@@H]6CN(P(=O)(OC[C@@H]7CN(P(=O)(OC[C@@H]8CN(P(=O)(OC[C@@H]9CN(P(=O)(OC[C@@H]%10CNC[C@H](n%11cnc%12c(=O)[nH]c(N)nc%12%11)O%10)N(C)C)C[C@H](n%10cc(C)c(=O)[nH]c%10=O)O9)N(C)C)C[C@H](n9cnc%10c(=O)[nH]c(N)nc%109)O8)N(C)C)C[C@H](n8cnc9c(N)ncnc98)O7)N(C)C)C[C@H](n7cc(C)c(=O)[nH]c7=O)O6)N(C)C)C[C@H](n6cnc7c(N)ncnc76)O5)N(C)C)C[C@H](n5cnc6c(=O)[nH]c(N)nc65)O4)N(C)C)C[C@H](n4ccc(N)nc4=O)O3)N(C)C)C[C@@H](COP(=O)(N(C)C)N3C[C@@H](COP(=O)(N(C)C)N4C[C@@H](COP(=O)(N(C)C)N5CCN(C(=O)CCNC(=O)CCCCCNC(=O)[C@@H](Cc6ccccc6)NC(=O)[C@@H](Cc6ccccc6)NC(=O)[C@@H](CCCNC(=N)N)NC(=O)[C@@H](Cc6ccccc6)NC(=O)[C@@H](Cc6ccccc6)NC(=O)[C@@H](CCCNC(=N)N)NC(=O)[C@@H](Cc6ccccc6)NC(=O)[C@H](Cc6ccccc6)NC(=O)[C@H](N)CCCNC(=N)N)CC5)O[C@@H](n5ccc(N)nc5=O)C4)O[C@@H](n4cc(C)c(=O)[nH]c4=O)C3)O2)c(=O)[nH]c1=O (stereo not given in full)
Escherichia coli [5]
  MIC: 5 µM (≈ 26.6 µg/mL)
